In ChEMBL document CHEMBL2331427, “Synthesis and biological evaluation of thieno [2',3':4,5]pyrimido[1,2-b][1,2,4]triazines and thieno[2,3-d][1,2,4]triazolo[1,5-a]pyrimidines as anti-inflammatory and analgesic agents” (Eur J Med Chem, 2013):

Tests used:
[1] = tested on: Rattus norvegicus; assay: Analgesic activity in albino rat assessed as increase in tail withdrawal latency at 20 mg/kg, po after 2 hrs relative to control; assay type: functional
How it was run: (§1)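 Male albino rats, 120-150 g, five per group, free access to food and water. Compounds given orally at 20 mg/kg; control group kept, diclofenac Na reference at 20 mg/kg po. Tail withdrawal after immersion in 55 °C water. Reaction time read at 1, 2 and 4 h. Reported as mean ± S.E. and as % increase over basal values. ANOVA with Student-Newman-Keuls, P < 0.05.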

[2] = tested on: Rattus norvegicus; assay: Antiinflammatory activity in albino rat assessed as inhibition of formalin-induced paw edema at 20 mg/kg, po qd administered 7 days measured on day 1 post formalin challenge by plethysmometric analysis relative to control; assay type: functional
How it was run: (§2)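 Sub-acute model in rats. Compounds given orally at 20 mg/kg daily for 7 consecutive days. 2% formalin (0.1 ml) injected subplantar into left hind paw under light ether anaesthesia 1 h after the day-1 dose, with a second injection on day 3. Paw volume measured plethysmographically on days 1 and 8. Inhibition calculated versus control.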

[3] = tested on: Rattus norvegicus; assay: Antiinflammatory activity in albino rat assessed as inhibition of formalin-induced paw edema at 20 mg/kg, po administered 1 hr prior to formalin challenge measured after 4 hrs by plethysmometric analysis relative to control; assay type: functional
How it was run: (§3)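 Male albino rats, 180-200 g, five per group. Test compounds given orally at 20 mg/kg; diclofenac Na reference at 20 mg/kg po. After 1 h, 2% formalin (0.1 ml) injected subplantar into left hind paw under light ether anaesthesia. Paw volume read by water plethysmometer at 0, 1, 2 and 4 h. % inhibition of edema increase (Vt−Vo) calculated versus control; mean ± S.E.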

[4] = tested on: Rattus norvegicus; assay: Antiinflammatory activity in albino rat assessed as inhibition of formalin-induced paw edema at 20 mg/kg, po qd administered 7 days measured on day 8 post formalin challenge by plethysmometric analysis relative to control; assay type: functional; how it was run: as §2
[5] = tested on: Rattus norvegicus; assay: Antiinflammatory activity in albino rat assessed as inhibition of formalin-induced paw edema at 20 mg/kg, po administered 1 hr prior to formalin challenge measured after 1 hr by plethysmometric analysis relative to control; assay type: functional; how it was run: as §3
[6] = tested on: Rattus norvegicus; assay: Analgesic activity in albino rat assessed as increase in tail withdrawal latency at 20 mg/kg, po after 1 hr relative to control; assay type: functional; how it was run: as §1
[7] = tested on: Rattus norvegicus; assay: Antiinflammatory activity in albino rat assessed as inhibition of formalin-induced paw edema at 20 mg/kg, po administered 1 hr prior to formalin challenge measured after 2 hrs by plethysmometric analysis relative to control; assay type: functional; how it was run: as §3
[8] = tested on: Rattus norvegicus; assay: Analgesic activity in albino rat assessed as increase in tail withdrawal latency at 20 mg/kg, po after 4 hrs relative to control; assay type: functional; how it was run: as §1
[9] = tested on: Rattus norvegicus; assay: Antiinflammatory activity in po dosed albino rat assessed as inhibition of formalin-induced paw edema administered 1 hr prior to formalin challenge measured after 2 hrs by plethysmometric analysis; assay type: functional
How it was run: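 Male albino rats, 180-200 g, groups of five, dosed orally at 5, 10, 20, 40 and 50 mg/kg. After 1 h, 2% formalin (0.1 ml) injected subplantar into left hind paw. Paw edema inhibition measured plethysmometrically 2 h after formalin injection. ED50 derived from these doses.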

[10] = Acute toxicity in po dosed rat assessed as mortality after 24 hrs; assay type: organism-based; settings: in vivo, read-out: ALD50
How it was run: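 Male rats, 180-200 g, groups of five, fasted 24 h before dosing. Compounds given orally at graded doses of 0.1-0.3 g/kg body weight. Mortality at each dose level recorded after 24 h to estimate approximate acute lethal dose (ALD50).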

[11] = tested on: Rattus norvegicus; assay: Ulcerogenic activity in albino rat assessed as appearance of hyperemia at 300 mg/kg, po bid administered for 3 days measured after 6 hrs post last dose relative to control; assay type: toxicity, organism-based; set-up: dose 300 mg/kg, route oral; settings: in vivo
How it was run: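 Rats received 300 mg/kg per day orally as two equal doses at 0 and 12 h for three successive days, with water ad libitum. Controls received 1% gum acacia orally. Animals were killed with diethyl ether 6 h after the last dose. Stomachs were removed and inspected grossly for hyperemia and ulceration. Diclofenac Na served as reference.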

Structure (SMILES)	Activity [1] [%]	inhibition in vivo at 20 mg/kg [2] [%]	inhibition in vivo at 20 mg/kg [3] [%]	inhibition in vivo at 20 mg/kg [4] [%]	inhibition in vivo at 20 mg/kg [5] [%]	Activity [6] [%]	inhibition in vivo at 20 mg/kg [7] [%]	Activity [8] [%]	ED50 [9] [mg/kg]	LD50 at 24 h [10] [mg/kg]	Activity [11]
Cc1sc2nc3ncc(-c4ccc(Br)cc4)nn3c(=O)c2c1C	24	33	27	25	13	13	5	28	–	–	–
Cc1sc2nc3[nH]c(Nc4ccc(Cl)cc4)nn3c(=O)c2c1C	40	36	11	24	9	26	6	54	–	–	–
Cc1ccc(-c2cnc3nc4sc(C)c(C)c4c(=O)n3n2)cc1	25	25	27	22	21	13	28	29	–	–	–
Cc1nn2c(=O)c3c(C)c(C)sc3nc2[nH]1	40	44	52	31	38	30	43	54	23.4	> 300	Non-toxic
Cc1sc2nc3[nH]c(=S)[nH]n3c(=O)c2c1C	35	47	27	40	42	27	43	39	27.5	> 300	20%
Cc1sc2nc3[nH]c(CC#N)nn3c(=O)c2c1C	53	47	36	38	42	41	25	64	29	> 300	20%
Cc1sc2nc3[nH]c(Nc4ccccc4)nn3c(=O)c2c1C	17	36	25	20	9	5	12	26	–	–	–
